Here are results for one compound from ChEMBL document CHEMBL1765003, “Discovery of (1S,2R,3R)-2,3-dimethyl-2-phenyl-1-sulfamidocyclopropanecarboxylates: novel and highly selective aggrecanase inhibitors” (J Med Chem, 2011).

A short description of data set [1]: Oral bioavailability in Sprague-Dawley rat at 10 mg/kg. It is filed as ADME, organism-based. Particulars: Sprague-Dawley, in vivo; call rule not given here.
In another data set the target is Stromelysin-1 (Homo sapiens, UniProt P08254). The data set is described as follows: Inhibition of human recombinant MMP3 after 60 mins by fluorescence plate reader. The essentials: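 rh-MMP-3 at 40 ng/mL with 10 μM MOCAc-Arg-Pro-Lys-Pro-Val-Glu-Nva-Trp-Arg-Lys(Dnp)-NH₂, in Tris-HCl pH 7.5/NaCl/CaCl₂/Brij-35 buffer. Inhibitor preincubated for 15 min at 25 °C. Fluorescence (ex 325/em 405 nm) read at 60 min. IC50 from three central linear points; at least two determinations averaged.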

Data set [2] has as its target T1, A disintegrin and metalloproteinase with thrombospondin motifs 4 (Homo sapiens, UniProt O75173).
T1 sequence (O75173 whole entry): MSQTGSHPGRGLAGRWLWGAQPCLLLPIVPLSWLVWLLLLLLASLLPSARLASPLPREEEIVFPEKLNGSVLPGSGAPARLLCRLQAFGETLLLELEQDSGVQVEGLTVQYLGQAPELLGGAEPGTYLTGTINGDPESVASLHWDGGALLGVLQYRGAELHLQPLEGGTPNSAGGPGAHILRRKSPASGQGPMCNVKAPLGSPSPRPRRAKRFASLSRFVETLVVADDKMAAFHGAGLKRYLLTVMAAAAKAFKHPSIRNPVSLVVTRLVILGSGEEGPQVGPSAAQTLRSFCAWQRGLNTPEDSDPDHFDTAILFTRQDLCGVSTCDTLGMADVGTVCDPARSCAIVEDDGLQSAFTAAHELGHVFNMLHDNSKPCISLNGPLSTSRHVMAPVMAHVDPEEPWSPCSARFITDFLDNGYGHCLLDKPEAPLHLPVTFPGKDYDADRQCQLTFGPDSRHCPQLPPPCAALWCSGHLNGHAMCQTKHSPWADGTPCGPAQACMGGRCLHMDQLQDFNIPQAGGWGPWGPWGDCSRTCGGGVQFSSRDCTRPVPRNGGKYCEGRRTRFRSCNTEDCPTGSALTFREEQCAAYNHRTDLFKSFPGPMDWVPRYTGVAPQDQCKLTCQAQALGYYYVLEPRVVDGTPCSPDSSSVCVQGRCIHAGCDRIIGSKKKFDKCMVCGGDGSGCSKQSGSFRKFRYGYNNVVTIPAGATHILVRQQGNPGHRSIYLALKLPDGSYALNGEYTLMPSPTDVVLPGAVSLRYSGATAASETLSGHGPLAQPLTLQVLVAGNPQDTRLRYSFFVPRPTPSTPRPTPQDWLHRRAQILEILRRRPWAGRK
The data set is described as follows: Inhibition of human recombinant aggrecanase 1 after 150 mins by fluorescence plate reader.

Data set [3] has as its target Matrix metalloproteinase-14 (Homo sapiens, UniProt P50281). The data set is described as follows: Inhibition of human recombinant MMP14 after 60 mins by fluorescence plate reader. The essentials: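 Recombinant human enzyme at 20 ng/mL with 10 μM MOCAc-Lys-Pro-Leu-Gly-Leu-A2pr(Dnp)-Ala-Arg-NH₂, in 100 mM Tris-HCl pH 7.5, 150 mM NaCl, 10 mM CaCl₂, 0.05% Brij-35. Enzyme pretreated with inhibitor for 15 min at 25 °C, then substrate added. Fluorescence (ex 325, em 405 nm) read at 60 min. IC50 taken from three points in the linear range; mean of ≥2 determinations.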

The next data set concerns the target Cytochrome P450 3A4 (Homo sapiens, UniProt P08684). Put plainly: Inhibition of CYP3A4 at up to 50 uM. It is filed as ADME.
Data set [4] in a line: AUC in Sprague-Dawley rat at 10 mg/kg, po. It counts as ADME, organism-based. As to conditions: plasma. Further details: dose 10 mg/kg, route oral.
The nature of data set [5]: Half life in Sprague-Dawley rat at 10 mg/kg, po. It counts as ADME, organism-based. Set-up: dose 10 mg/kg, route oral. Particulars: in vivo.
The target in the next data set is T2, Cytochrome P450 2A6 (Homo sapiens, UniProt P11509).
T2 sequence (P11509 whole entry): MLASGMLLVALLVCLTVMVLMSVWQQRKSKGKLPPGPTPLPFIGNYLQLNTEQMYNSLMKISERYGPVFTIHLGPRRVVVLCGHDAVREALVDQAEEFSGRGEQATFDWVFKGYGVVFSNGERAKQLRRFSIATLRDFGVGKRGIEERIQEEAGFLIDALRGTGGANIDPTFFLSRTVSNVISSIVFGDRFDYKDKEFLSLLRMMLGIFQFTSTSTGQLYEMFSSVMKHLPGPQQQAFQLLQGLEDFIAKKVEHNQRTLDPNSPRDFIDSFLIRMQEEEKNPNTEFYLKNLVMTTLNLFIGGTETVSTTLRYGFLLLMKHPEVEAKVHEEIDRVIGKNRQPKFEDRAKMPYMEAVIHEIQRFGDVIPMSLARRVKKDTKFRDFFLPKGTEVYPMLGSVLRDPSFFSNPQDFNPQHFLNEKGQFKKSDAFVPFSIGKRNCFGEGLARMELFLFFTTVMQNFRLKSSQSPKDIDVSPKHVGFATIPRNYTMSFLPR
The data set is described as follows: Inhibition of CYP2A6 at up to 50 uM. It counts as ADME.

Data set [6] deals with Disintegrin and metalloproteinase domain-containing protein 17 (Homo sapiens, UniProt P78536). Put plainly: Inhibition of human recombinant TACE after 60 mins by fluorescence plate reader. The essentials: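 rh-TACE at 80 ng/mL with 10 μM MCA-Pro-Leu-Ala-Gln-Ala-Val-Dpa-Arg-Ser-Ser-Ser-Arg-NH₂, in 100 mM Tris-HCl pH 7.5, 150 mM NaCl, 10 mM CaCl₂, 0.05% Brij-35. Inhibitor preincubated for 15 min at 25 °C. Fluorescence (ex 325/em 405 nm) read at 60 min. IC50 from three linear-range points; mean of ≥2.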

The next data set deals with Cytochrome P450 2D6 (Homo sapiens, UniProt P10635). The data set is described as follows: Inhibition of CYP2D6 at up to 50 uM. It counts as ADME.
A further data set concerns the target Cytochrome P450 2C19 (Homo sapiens, UniProt P33261). The data set is described as follows: Inhibition of CYP2C19 at up to 50 uM. It is filed as ADME.

Cytochrome P450 2C19, sequence (P33261 whole entry): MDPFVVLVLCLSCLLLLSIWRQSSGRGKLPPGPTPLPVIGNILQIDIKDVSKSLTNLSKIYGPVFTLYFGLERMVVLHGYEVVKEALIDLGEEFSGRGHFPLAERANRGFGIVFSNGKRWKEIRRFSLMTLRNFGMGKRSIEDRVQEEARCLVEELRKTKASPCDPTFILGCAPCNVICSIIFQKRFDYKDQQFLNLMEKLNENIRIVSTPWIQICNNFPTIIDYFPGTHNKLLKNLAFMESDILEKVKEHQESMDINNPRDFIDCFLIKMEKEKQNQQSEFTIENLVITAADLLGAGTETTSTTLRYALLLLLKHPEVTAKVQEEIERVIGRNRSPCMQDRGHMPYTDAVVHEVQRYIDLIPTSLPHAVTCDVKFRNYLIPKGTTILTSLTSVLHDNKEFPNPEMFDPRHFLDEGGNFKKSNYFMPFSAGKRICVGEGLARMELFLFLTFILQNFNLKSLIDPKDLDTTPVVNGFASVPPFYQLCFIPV
Cytochrome P450 2D6, sequence (P10635 whole entry): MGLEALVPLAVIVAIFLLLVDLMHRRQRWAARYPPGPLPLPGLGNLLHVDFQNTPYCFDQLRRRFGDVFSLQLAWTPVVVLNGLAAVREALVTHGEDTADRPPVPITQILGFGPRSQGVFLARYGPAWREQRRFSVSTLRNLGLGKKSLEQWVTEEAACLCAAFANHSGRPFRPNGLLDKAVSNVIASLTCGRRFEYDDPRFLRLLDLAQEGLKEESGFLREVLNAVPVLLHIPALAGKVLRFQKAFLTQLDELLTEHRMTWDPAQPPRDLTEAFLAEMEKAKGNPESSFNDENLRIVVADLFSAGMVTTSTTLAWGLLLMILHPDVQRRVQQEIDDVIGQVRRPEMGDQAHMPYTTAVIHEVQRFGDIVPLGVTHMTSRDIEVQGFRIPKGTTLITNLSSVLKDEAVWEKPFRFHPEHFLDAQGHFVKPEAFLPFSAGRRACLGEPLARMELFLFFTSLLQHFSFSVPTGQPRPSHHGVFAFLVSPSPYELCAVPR
Cytochrome P450 3A4, sequence (P08684 whole entry): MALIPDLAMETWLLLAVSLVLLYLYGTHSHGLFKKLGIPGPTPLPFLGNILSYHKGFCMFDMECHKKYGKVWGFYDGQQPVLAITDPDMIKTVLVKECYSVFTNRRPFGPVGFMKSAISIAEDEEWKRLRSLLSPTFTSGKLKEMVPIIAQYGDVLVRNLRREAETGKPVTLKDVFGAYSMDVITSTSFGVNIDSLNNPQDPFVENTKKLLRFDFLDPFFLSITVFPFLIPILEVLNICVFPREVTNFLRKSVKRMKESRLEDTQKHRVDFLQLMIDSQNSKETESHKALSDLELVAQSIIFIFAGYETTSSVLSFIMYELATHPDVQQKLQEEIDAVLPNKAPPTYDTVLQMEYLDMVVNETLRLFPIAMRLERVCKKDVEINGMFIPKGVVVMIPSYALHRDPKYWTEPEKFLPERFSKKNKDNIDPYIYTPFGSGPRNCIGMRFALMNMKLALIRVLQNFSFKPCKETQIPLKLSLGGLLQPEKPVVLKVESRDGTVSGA
Disintegrin and metalloproteinase domain-containing protein 17, sequence (P78536 whole entry, the tested form may be a part): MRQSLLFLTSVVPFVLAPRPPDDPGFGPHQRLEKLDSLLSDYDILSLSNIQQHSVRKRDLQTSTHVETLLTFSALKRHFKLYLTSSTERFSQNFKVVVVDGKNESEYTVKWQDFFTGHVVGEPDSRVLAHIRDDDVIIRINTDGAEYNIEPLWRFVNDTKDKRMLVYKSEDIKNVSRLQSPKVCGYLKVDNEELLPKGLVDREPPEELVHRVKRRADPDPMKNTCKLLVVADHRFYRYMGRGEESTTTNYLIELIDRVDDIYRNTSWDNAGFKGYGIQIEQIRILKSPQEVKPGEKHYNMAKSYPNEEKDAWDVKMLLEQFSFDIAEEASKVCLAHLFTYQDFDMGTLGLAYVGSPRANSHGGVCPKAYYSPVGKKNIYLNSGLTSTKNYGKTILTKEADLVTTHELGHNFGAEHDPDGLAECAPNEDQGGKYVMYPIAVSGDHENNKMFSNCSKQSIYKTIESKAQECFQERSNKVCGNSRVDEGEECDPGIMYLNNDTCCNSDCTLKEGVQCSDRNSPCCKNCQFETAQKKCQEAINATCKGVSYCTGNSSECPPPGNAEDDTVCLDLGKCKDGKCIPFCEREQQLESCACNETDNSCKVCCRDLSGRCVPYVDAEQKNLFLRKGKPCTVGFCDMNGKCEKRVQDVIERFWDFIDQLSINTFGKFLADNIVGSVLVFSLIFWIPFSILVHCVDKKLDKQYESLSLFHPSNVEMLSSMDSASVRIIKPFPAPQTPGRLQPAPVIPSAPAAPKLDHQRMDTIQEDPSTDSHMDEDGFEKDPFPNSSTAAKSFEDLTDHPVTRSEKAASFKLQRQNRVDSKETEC
Stromelysin-1, sequence (P08254 whole entry): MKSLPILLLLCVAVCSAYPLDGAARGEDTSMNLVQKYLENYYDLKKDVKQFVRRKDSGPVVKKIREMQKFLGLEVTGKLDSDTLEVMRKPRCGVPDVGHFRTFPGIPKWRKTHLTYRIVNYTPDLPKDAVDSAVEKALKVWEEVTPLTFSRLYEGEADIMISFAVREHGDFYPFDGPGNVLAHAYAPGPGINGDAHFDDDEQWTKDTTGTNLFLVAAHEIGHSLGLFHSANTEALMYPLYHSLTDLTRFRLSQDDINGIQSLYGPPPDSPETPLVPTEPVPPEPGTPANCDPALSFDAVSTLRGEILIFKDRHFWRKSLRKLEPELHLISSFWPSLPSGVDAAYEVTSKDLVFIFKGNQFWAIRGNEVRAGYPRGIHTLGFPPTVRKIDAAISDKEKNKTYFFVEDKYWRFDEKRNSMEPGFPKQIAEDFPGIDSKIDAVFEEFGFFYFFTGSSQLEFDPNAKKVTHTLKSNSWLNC

For `C[C@@H]1[C@](C)(c2ccccc2)[C@]1(NS(=O)(=O)N1CCc2c(nc3cc(F)ccn23)C1)C(=O)O`, the bioavailability in data set [1] was 103%. In addition, the IC50 was 9.6 µM on Stromelysin-1, 23 nM in data set [2], greater than 10 µM in [3] and greater than 10 µM in data set [6]. For the same compound, the “inhibition (INH)” value against Cytochrome P450 3A4, against Cytochrome P450 2A6, against Cytochrome P450 2D6 and at Cytochrome P450 2C19 was “Not Active” throughout. This compound returned an AUC in data set [4] of 421 µM·h. Moreover, the half-life in data set [5] was 240 min.

By IC50 is commonly meant the concentration that inhibits the measured activity by half. As a reminder, the AUC is concentration integrated over time. Broadly, the half-life is the time in which the quantity being followed falls by half. A high value points to slow decline.
